The RNAGym collection of RNA variant scans (doi:10.1126/science.aae0568)
Fewer inactive variants are shown than the library holds.

B1: tRNA (parent)
chain: GUUCCGUUGGCGUAAUGGUAACGCGUCUCCCUCCUAAGGAGAAGACUGCGGGUUCGAGUCCCGUACGGAACG

Variants of: B1
Assay: yeast fitness relative to wild type (ratio to wild type); higher = fitter; tRNA-Arg(CCU), competitive growth, 37 C, YPD
Outline: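 Gene amplicons from the start population and from each of six end populations were read by 100-nucleotide paired-end sequencing. Those end populations came from pooled Saccharomyces cerevisiae strains carrying tRNA-Arg(CCU) gene variants at the native locus, competed in YPD at 37°C for 24 hours. Fitness relative to wild type was worked out from changes in genotype frequencies. Genotypes needed ≥ 100 starting reads, and estimates < 0.5 were set to 0.5.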
Work on GUUCCGUUGGCGUAAUGGUAACGGGUCUCCCUCCUAAGGUGAUGACUGGCGGUUCGAGUCUCGUAUGGAACG yielded a yeast fitness of no more than 0.5.
For GUUCCGUUGGCGUAAUGGUAACGGGUCUCCCUCCUACGGAGAAGACUGCGGGUUCGAGUCCCGUACGGAACG, the yeast fitness was 0.563.
GUUCCGUUGGCGUAAUGGUAACGGGUCUCCCUCCUAGGGAGAAGACUGCGGGUUCGAGUCCCGUACGGAACG gave a yeast fitness of 0.612.
For GUUCCGUUGGCGUAAUGGUAACGGGUCUCCCUCCUGAGGAGCAGACUGCGGGUUCGAGUCUGGUACGGAACG, the yeast fitness was no more than 0.5.
With GUUCCGUUGGCGUAAUGGUAACGGGUCUCCCUCCUCAGGAGAAGACUGCGGGUUCGAGUCCCGUACGGACCG the yeast fitness was 0.567.
With GUUCCGUUGGCGUAAUGGUAACGGGUCUCCCUCCUGAGGAGAAGACUGCGGGUUCGAGUCCCGUACGGAGCG the yeast fitness was no more than 0.5.
For GUUCCGUUGGCGUAAUGGUAACGGGUCUCCCUCCUCAGGAGAAGACUGCGGGUUGGAGUCCCGUACGGAACG, the yeast fitness was 0.587.
GUUCCGUUGGCGUAAUGGUAACGGGUCUCCCUCCUGAGGAGAAGACUGCGGGUUAGAGUCCCGUACGGAACG showed a yeast fitness of no more than 0.5.
Work on GUUCCGUUGGCGUAAUGGUAACGGGUCUCCCUCCUAAGGAGACGACUGCGGGUUCGAGUCCUGUGCGGAACG yielded a yeast fitness of no more than 0.5.
With GUUCCGUUGGCGUAAUGGUAACGGGUCUCCCUCCUAAGGAGAAGACUGCGGGUUCGAGUCCCGUUCGAAACG the yeast fitness was no more than 0.5.
GUUCCGUUGGCGUAAUGGUAACGGGUCUCCCUCCUAAGGAGGAGACUGCGGGUUCGAGUCCCGUACGGUACG showed a yeast fitness of no more than 0.5.
Variant GUUCCGUUGGCGUAAUGGUAACGGGUCUCCCUCCUAAGGAGAGGACUGCGGGUUCGAGUCCCUAACGGAACG has a yeast fitness of 0.577.
Variant GUUCCGUUGGCGUAAUGGUAACGGGUCUCCCUCCUAAGGAGAAGACUGCGGGUUCGGGUCCCGUACGGAGCG has a yeast fitness of no more than 0.5.
GUUCCGUUGGCGUAAUGGUAACGGGUCUCCCUCCUCGGGAGAAGACUGCGGGUUCGAGUCCCGUACGGACCG gave a yeast fitness of no more than 0.5.
GUUCCGUUGGCGUAAUGGUAACGGGUCUCCCUCCUAAGGAGAAGACUGCGGGUUCGAGUCCCGUGCGGAACG showed a yeast fitness of 0.703.
GUUCCGUUGGCGUAAUGGUAACGGGUCUCCCUCCUGAGGAGAAGACUGCGGGUUCGAGUCCCGUACGGAACG gave a yeast fitness of 0.557.
In the case of GUUCCGUUGGCGUAAUGGUAACGGGUCUCCCUCCUAAGGGGAAGACUGCCGGUUCGAGUCCCGUAUGGAACG, the yeast fitness is reported as no more than 0.5.
GUUCCGUUGGCGUAAUGGUAACGGGUCUCCCUCCUAAGGAGAAGACUGCGGGUUCGUGUCCCGUACGGAACG gave a yeast fitness of 0.578.
GUUCCGUUGGCGUAAUGGUAACGGGUCUCCCUCCUAAGGAGAAGACUGCGGGUUCGGGUCCCGUACGGAACG showed a yeast fitness of 0.524.
With GUUCCGUUGGCGUAAUGGUAACGGGUCUCCCUCCUAGGGAGAAGACUGCGGCUUCGAGUCCCGCACGGAACG the yeast fitness was 0.602.
In the case of GUUCCGUUGGCGUAAUGGUAACGGGUCUCCCUCCUUAGGAGAAGACUGCGGGUUCGAGUCCCGCACGGAACG, the yeast fitness is reported as 0.52.
Work on GUUCCGUUGGCGUAAUGGUAACGGGUCUCCCUCCUACGGAGAAGACUGUGGGUUCGAGUCCCGUACGGUACG yielded a yeast fitness of 0.545.
GUUCCGUUGGCGUAAUGGUAACGGGUCUCCCUCCUGAGGAGAAGACUGCUGGAUCGAGUCCCGUACGGAACG gave a yeast fitness of no more than 0.5.
Variant GUUCCGUUGGCGUAAUGGUAACGGGUCUCCCUCCUCAGGAGAAGACUGCGGGUUCGAGUCCCGUGCGGACCG has a yeast fitness of no more than 0.5.
Work on GUUCCGUUGGCGUAAUGGUAACGGGUCUCCCUCCUAAGGCGAAGACUGCGGGUUCGAGUCCCGACCGGAACG yielded a yeast fitness of no more than 0.5.
GUUCCGUUGGCGUAAUGGUAACGGGUCUCCCUCCUAAGGAGAAGACUGCGGGUUCGAGUCCCGUACGGAACG showed a yeast fitness of 0.609.
GUUCCGUUGGCGUAAUGGUAACGGGUCUCCCUCCUAAGGAGCAGACUGCGGGUUCGAGUCCCGUACGGAUCG gave a yeast fitness of 0.616.
With GUUCCGUUGGCGUAAUGGUAACGGGUCUCCCUCCUAAGGAGAGGACAGCGGGAUCGAGUCCCGUACGCAACG the yeast fitness was no more than 0.5.
GUUCCGUUGGCGUAAUGGUAACGGGUCUCCCUCCUAAGGAGACGACUGCGGCUUUGAGUCCCGUACGGCACG gave a yeast fitness of no more than 0.5.
GUUCCGUUGGCGUAAUGGUAACGGGUCUCCCUCCUCAGGAGAAGAUUGCGGAUUCGAGUCCCGUACGGAACG showed a yeast fitness of 0.637.
For GUUCCGUUGGCGUAAUGGUAACGGGUCUCCCUCCUAAGGAGAAGGCUGCGCGUACCAGUCCCGUACGGAACG, the yeast fitness was no more than 0.5.
For GUUCCGUUGGCGUAAUGGUAACGGGUCUCCCUCCUACGGAGAAGACUGCGGGUUCGAGCCCUGUACGUAACG, the yeast fitness was no more than 0.5.
Variant GUUCCGUUGGCGUAAUGGUAACGGGUCUCCCUCCUUAGGAGAUGACUGCGGGUUCGAGUCCCGCACGGAACG has a yeast fitness of no more than 0.5.
In the case of GUUCCGUUGGCGUAAUGGUAACGGGUCUCCCUCCUAGGGAGAAGACUGCGGGUUCAAAUCCCGUACAGAACG, the yeast fitness is reported as no more than 0.5.
Variant GUUCCGUUGGCGUAAUGGUAACGGGUCUCCCUCCUGAGGCGAAGACUGCGGGUUCGAGUCCCGUACGGAACG has a yeast fitness of no more than 0.5.
Work on GUUCCGUUGGCGUAAUGGUAACGGGUCUCCCUCCUAAGGAGACGACUGCGGGUUCGAGUCCCGUACGGAACG yielded a yeast fitness of 0.543.
With GUUCCGUUGGCGUAAUGGUAACGGGUCUCCCUCCUAAGGAGAUGACUGCGGGUUCGAGUCCCGUACGGAACG the yeast fitness was 0.703.
For GUUCCGUUGGCGUAAUGGUAACGGGUCUCCCUCCUAAGGCGAAGACUGAGGGUUCGAGUCCCGUACGGUACG, the yeast fitness was 0.589.
